Tests used:
MT4 [1] = assay: The concentration required to cause a 50% inhibition of HIV reproduction was determined in MT-4 cell culture for free forms; format: functional; conditions: Homo sapiens, read-out: ID50 (the source's name)
How it was run: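 HIV-1 strain GKV-4046 in MT-4 cells (2×10^6/mL, viability >90%), MOI 0.2–0.5; cells in RPMI-1640 with 10% FBS, 37 °C, 5% CO2. Infected cells grown 3 days with free compound at 0.001–100 μg/mL, triplicate per dose. p24 antigen measured by immunoassay; ID50 = concentration halving HIV reproduction; two independent experiments averaged.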

MT4 [2] = assay: The concentration required to cause a 50% inhibition of cell proliferation was determined in MT-4 cell culture.; format: functional; conditions: Homo sapiens, read-out: CD50 (the source's name)
How it was run: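 Uninfected MT-4 cells grown 3 days with compound at 0.001–100 μg/mL, triplicate per dose. Cell concentration and viability read by trypan blue exclusion; CD50 = concentration halving cell proliferation. Values averaged from two independent experiments.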

[3] = biological target: Human immunodeficiency virus type 1 reverse transcriptase (Human immunodeficiency virus 1, UniProt Q72547); assay: Inhibition of DNA synthesis by HIV reverse transcriptase
[4] = Half life period in human blood serum was determined at 37 degrees Centigrade; format: ADME, Plasma
How it was run: (§1)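 Compounds held at 37 °C in human blood serum or in phosphate buffer, pH 7.5. For serum samples, precipitated proteins were spun off after thawing. Remaining material was analysed by RP-18 HPLC with a 0–25% linear gradient of 70% ethanol in 0.05 M triethylammonium bicarbonate (pH 7.5–8.0) over 25 min. Total loaded taken as 100%. Half-lives were averaged from at least three experiments.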

[5] = Half life period in phosphate buffer (pH 7.5) was determined at 37 degrees Centigrade; format: ADME; how it was run: as §1
MT4 [6] = assay: The concentration required to cause a 50% inhibition of HIV reproduction was determined in MT-4 cell culture for liposome-entrapped forms.; format: functional; conditions: Homo sapiens, read-out: ID50 (the source's name)
How it was run: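 HIV-1 GKV-4046 in MT-4 cells, MOI 0.2–0.5, 3-day culture, p24 immunoassay read-out. Compounds given in phosphatidylcholine liposomes: dry lipid film hydrated with compound in PBS pH 7.0 (1:124 drug/lipid, 1 mM compound), extruded down to 0.1 μm pores (mean 0.16 μm); 40–50% entrapment. ID50 from two independent experiments.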

| SMILES | IC50 (MT4 [1]) [µM] | CC50 (MT4 [2]) [µM] | IC50 [3] [µM] | half-life [4] [h] | half-life [5] [h] | IC50 (MT4 [6]) [µM] |
| --- | --- | --- | --- | --- | --- | --- |
| Cc1cn([C@H]2C=C[C@@H](CO)O2)c(=O)[nH]c1=O [STAVUDINE] | 0.24 | 314 |  |  |  |  |
| Nc1nc2c(ncn2C2C=CC(OCP(=O)(O)OP(=O)(O)C(Br)(Br)P(=O)(O)OP(=O)(O)COC3C=CC(n4cnc5c(=O)[nH]c(N)nc54)C3)C2)c(=O)[nH]1 (stereo unspecified) |  |  | > 250 |  |  |  |
| Cc1cn([C@H]2C[C@H](N=[N+]=[N-])[C@@H](CO)O2)c(=O)[nH]c1=O [ZIDOVUDINE] | 0.004 | 140 |  |  |  |  |
| Nc1ncnc2c1ncn2C1C=CC(OCP(=O)(O)OP(=O)(O)C(F)(F)P(=O)(O)O)C1 (stereo unspecified) |  |  | 25 |  |  |  |
| Nc1ncnc2c1ncn2C1C=CC(OCP(=O)(O)OP(=O)(O)C(Br)(Br)P(=O)(O)O)C1 (stereo unspecified) | 80 | > 160 | > 1000 |  |  |  |
| Nc1nc2c(ncn2C2C=CC(OCP(=O)(O)OP(=O)(O)C(F)(F)P(=O)(O)O)C2)c(=O)[nH]1 (stereo unspecified) | > 200 | 144 | 25 | 7 | > 24 |  |
| Nc1ncnc2c1ncn2C1C=CC(OCP(=O)(O)OP(=O)(O)OP(=O)(O)OP(=O)(O)COC2C=CC(n3cnc4c(N)ncnc43)C2)C1 (stereo unspecified) | 2 | 131 | 2 |  |  | 1.2 |
| Nc1nc2c(ncn2C2C=CC(OCP(=O)(O)OP(=O)(O)OP(=O)(O)COC3C=CC(n4cnc5c(=O)[nH]c(N)nc54)C3)C2)c(=O)[nH]1 (stereo unspecified) | 9 | 56 | 8 |  |  |  |
| Nc1ncnc2c1ncn2C1C=CC(OCP(=O)(O)OP(=O)(O)OP(=O)(O)COC2C=CC(n3cnc4c(N)ncnc43)C2)C1 (stereo unspecified) | 6.6 | 146 | 10 |  |  |  |
| Nc1ncnc2c1ncn2C1C=CC(OCP(=O)(O)OP(=O)(O)C(F)(F)P(=O)(O)OP(=O)(O)COC2C=CC(n3cnc4c(N)ncnc43)C2)C1 (stereo unspecified) |  |  | 20 |  |  |  |
| Nc1ncnc2c1ncn2C1C=CC(OCP(=O)(O)OP(=O)(O)C(Br)(Br)P(=O)(O)OP(=O)(O)COC2C=CC(n3cnc4c(N)ncnc43)C2)C1 (stereo unspecified) | 5.4 | > 110 | > 200 |  |  |  |
| Nc1ncnc2c1ncn2C1C=CC(OCP(=O)(O)OP(=O)(O)OP(=O)(O)O)C1 (stereo unspecified) | > 10 | 212 | 0.2 |  |  |  |
| Nc1nc2c(ncn2C2C=CC(OCP(=O)(O)OP(=O)(O)C(Br)(Br)P(=O)(O)O)C2)c(=O)[nH]1 (stereo unspecified) |  |  | > 200 |  |  |  |
| Nc1nc2c(ncn2[C@H]2C[C@H](O)[C@@H](COP(=O)(O)OP(=O)(O)OP(=O)(O)O)O2)c(=O)[nH]1 [DEOXYGUANOSINE TRIPHOSPHATE] |  |  |  | 0.3 | > 24 |  |
| Nc1nc2c(ncn2C2C=CC(OCP(=O)(O)OP(=O)(O)OP(=O)(O)O)C2)c(=O)[nH]1 (stereo unspecified) | 7.2 | 20.5 | 0.3 |  |  | < 1 |
| Nc1nc(O)c2ncn(C3C=CC(OCP(=O)(O)OP(=O)(O)C(F)(F)P(=O)(O)OP(=O)(O)COC4C=CC(n5cnc6c(O)nc(N)nc65)C4)C3)c2n1 (stereo unspecified) | 60 | 84 | 15 | 3 | 15 |  |
| Nc1nc(O)c2ncn(C3C=CC(OCP(=O)(O)O)C3)c2n1 (stereo unspecified) | 201 | > 320 |  |  |  |  |
| Nc1nc2c(ncn2C2C=CC(OCP(=O)(O)OP(=O)(O)OP(=O)(O)OP(=O)(O)COC3C=CC(n4cnc5c(=O)[nH]c(N)nc54)C3)C2)c(=O)[nH]1 (stereo unspecified) | > 12 | > 12 | 0.7 | 3 | 12 | 0.5 |

Reference: ChEMBL document CHEMBL1135574, “Carbocyclic dinucleoside polyphosphonates: interaction with HIV reverse transcriptase and antiviral activity” (J Med Chem, 2002)
